Measured values from ChEMBL document CHEMBL1122343, “2-Benzazepines. 4. [1,2,3]Triazolo[4,5-d][2]benzazepines and dibenzo[c,f][1,2,3]triazolo[3,4-a]azepines: synthesis and evaluation as central nervous system agents” (J Med Chem, 1983).

Key:
[1] = target: GABA-A receptor; anion channel; test: In vitro inhibition of [3H]diazepam binding to rat GABA-A benzodiazepine receptor; type: protein-complex assay
Mus musculus [2] = test: Antianxiety activity, by anti-pentylenetetrazole test carried out on 50-54 day old mice (po); type: functional
Method in brief: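 Oral dosing to male CF-1 mice aged 50–54 days, using a modification of the Everett and Richards method. Metrazole was given iv at 70 mg/kg as the convulsant challenge.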

[3] = Lethal dose tested in mice by oral administration; type: toxicity, organism-based; conditions: mouse, in vivo
Mus musculus [4] = test: Antianxiety activity, by inclined screen procedure carried out on 50-54 day old mice(po); type: functional
Mus musculus [5] = test: Antianxiety activity, by rotarod test carried out on 50-54 day old mice (po); type: functional

Structure (SMILES) | IC50 [1] | ED50 (Mus musculus [2]) | LD50 [3] | ED50 (Mus musculus [4]) | ED50 (Mus musculus [5])
Clc1ccccc1C1=NCc2n[nH]nc2-c2ccccc21 | 5.2 nM | > 100 mg/kg | 900 mg/kg | – | –
c1ccc(C2=NCc3n[nH]nc3-c3ccccc32)cc1 | 420 nM | > 100 mg/kg | 775 mg/kg | – | –
Fc1ccccc1C1=NCc2n[nH]nc2-c2ccc(Cl)cc21 | 0.76 nM | 2.1 mg/kg | > 1000 mg/kg | 302 mg/kg | 48 mg/kg
Clc1ccc2c(c1)C(c1ccccc1Cl)=NCc1n[nH]nc1-2 | 0.76 nM | 2.6 mg/kg | > 1000 mg/kg | > 400 mg/kg | 57 mg/kg
CN1C(=O)CN=C(c2ccccc2)c2cc(Cl)ccc21 [DIAZEPAM] | – | 1.4 mg/kg | – | 25 mg/kg | 2.6 mg/kg
Clc1ccc2c(c1)C(c1ccccc1)=NCc1n[nH]nc1-2 | 11 nM | 4.2 mg/kg | > 1000 mg/kg | > 400 mg/kg | 26 mg/kg
